Screens from PubChem.
The list is not random: actives were taken first. Their share in the collection is about 3.2%.
rRNA inh HTS: inhibitors of bacterial rRNA selective over humanized ribosomes; E. coli WT GFP vs humanized-ribosome RFP mutants, fluorescence, 24 h; stronger effect = lower value; DMSO median 0, no signal -100; 350,000 compounds, 1.6% hits; AID 720706; GFP signal change (wild-type ribosome), % (no concentration beside the values);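 active = significant combined selectivity score with lowered wild-type GFP, culture density cut under 30%, mutant RFP and density less affected; inactive = any of these conditions unmet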
S100A4 MyoIIA: S100A4-myosin IIA interaction inhibition; P26447; S100A4/TAMRA-MyoIIA peptide fluorescence polarization; inhibition, % at 10.7 µM; 360,000 compounds, 0.14% hits;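 active = mean inhibition of at least 70% across replicates, with every replicate also reaching that level; inconclusive = mean inhibition reaches 70% but some replicates fall short; inactive = mean inhibition below 70%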
Target sequence (P26447 whole entry, looked up): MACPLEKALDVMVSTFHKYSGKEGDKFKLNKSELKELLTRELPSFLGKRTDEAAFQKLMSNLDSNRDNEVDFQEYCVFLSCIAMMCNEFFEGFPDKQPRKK
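assay system = human S100A4 monomer with TAMRA-labelled myosin IIA peptide | also added = labelled myosin peptide probe, 5 nM | incubation = 5 min between mix addition and reading | control set = DMSO and TFP controls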
Cneo AK release: Cryptococcus neoformans lysis via adenylate kinase release; 360,000 compounds, 0.2% hits; C. neoformans lysis, adenylate kinase release luminescence, 4 h; normalised: neutral wells 0, clomiphene wells 100; lysis activity, % at 15 µM;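 active = mean lysis activity across replicates of at least 80%, whatever share of replicates individually reach that level; inactive = mean lysis activity below 80%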
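Schedule: static 4 h at 37 °C with compound, 1 h detection; system: C. neoformans cells; benchmarks: Clomiphene as positive control; buffer or medium: fresh YPD medium; measure: luminescence rise reflecting yeast cell lysis; measured by: luminescent adenylate kinase detection reagent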
MLL AF4-AF9 inh: MLL-AF4/AF9 protein interaction inhibition; 350,000 compounds, 0.47% hits; AlphaScreen, biotin-AF4 peptide binding to FLAG-AF9; inhibition, % at 10 µM; AID 651704; P42568;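 active = every replicate reaching a set inhibition limit, whatever the replicate mean, cut at about 25% in these data; inconclusive = mean inhibition reaches that limit but some replicates miss it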
Target sequence (P42568 whole entry, looked up): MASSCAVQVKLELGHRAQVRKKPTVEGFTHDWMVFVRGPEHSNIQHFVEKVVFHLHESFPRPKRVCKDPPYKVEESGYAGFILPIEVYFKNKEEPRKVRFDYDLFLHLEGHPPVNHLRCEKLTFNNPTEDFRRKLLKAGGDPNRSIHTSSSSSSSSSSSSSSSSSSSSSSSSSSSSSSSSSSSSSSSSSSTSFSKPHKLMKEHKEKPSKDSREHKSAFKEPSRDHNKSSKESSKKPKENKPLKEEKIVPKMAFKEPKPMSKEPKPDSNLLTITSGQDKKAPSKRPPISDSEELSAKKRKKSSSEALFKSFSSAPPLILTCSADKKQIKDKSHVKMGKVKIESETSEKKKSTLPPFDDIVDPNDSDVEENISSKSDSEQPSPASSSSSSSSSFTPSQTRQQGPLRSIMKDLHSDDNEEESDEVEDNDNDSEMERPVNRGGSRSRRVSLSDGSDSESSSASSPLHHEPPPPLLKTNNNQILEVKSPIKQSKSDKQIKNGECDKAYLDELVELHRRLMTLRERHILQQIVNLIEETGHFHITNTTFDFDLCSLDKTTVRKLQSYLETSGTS
DENV2 CPE: DENV2-induced cell death inhibition | CPE inhibition, % at 9.99 µM | 350,000 compounds, 1.7% hits | AID 651640 | DENV2-infected cells, cytopathic effect rescue, plate reader; in the data active = CPE inhibition above about 20%, passing the limit was not always enough; inconclusive = no clear call, values can overlap the other calls; tested in BHK-21 cells
PfHsp90 set2: reduces growth (ATP signal) of yeast expressing P. falciparum Hsp90; S. cerevisiae expressing PfHsp90, BacTiter-Glo ATP, 48 h; yeast lacking PDR1 and PDR3 efflux regulators; AID 504621; inhibition, % at 9.4 µM; 310,000 compounds, 0.32% hits;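 active = every replicate shows inhibition above about 80%, whatever the replicate mean, limit read from the data; inconclusive = mean inhibition reaches the set limit but some replicate falls short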
Hits are given with their value; i = inactive; ? = inconclusive; nt = no result shown; ! = not confirmed by another sample.

SMILES | rRNA inh HTS | S100A4 MyoIIA | Cneo AK release | MLL AF4-AF9 inh | DENV2 CPE | PfHsp90 set2
O=C(C[C@@H]1CC[C@H]2[C@@H](COC[C@@H](O)CN2S(=O)(=O)c2ccc(Cl)cc2)O1)NCC1CCCCC1 | i | i | i | 34 | i | nt
O=C(C1CCCCC1)N1CC2(C1)[C@@H](c1ccccc1)[C@@H](CO)N2Cc1nccs1 | i | i | nt | nt | 28 | nt
CC(=O)c1cccc(NC(=S)NCCCCc2ccccc2)c1 | -34 | i | i | i | i | i
CCCC(=O)Nc1ccc2c(c1)C(=O)N(C)C[C@H](OC)[C@@H](C)CN(S(=O)(=O)c1cn(C)cn1)[C@@H](C)CO2 | i | i | i | i | i | nt
S=C(NCCc1cccc(Cl)c1)NCc1ccccc1 | nt | nt | i | nt | nt | i
COc1ccc(S(=O)(=O)Nc2cccc3c2O[C@H](CN(C)C(=O)NC2CCCCC2)[C@H](C)CN([C@H](C)CO)C3=O)cc1 | i | i | i | i | i | nt
O=C(Nc1cc(F)ccc1F)N1CCCCN2[C@H](CO)[C@H](c3ccc(-c4cccnc4)cc3)[C@@H]2C1 | i | i | i | nt | i | nt
O=C(NNc1c2ccccc2nc2ccccc12)C(O)c1ccccc1 (configuration not stated) | -27 | i | i | nt | i | i
O=C(Cc1ccccn1)N[C@H]1CC[C@H](CCNC(=O)c2cc(Cl)cc(Cl)c2)O[C@@H]1CO | i | i | i | i | i | nt
C#CC[N+](C)(C)CCCCCCCCCC | nt | i | i | i | i | i
O=[N+]([O-])c1ccc2c(c1)C(=NO)c1cc(F)ccc1-2 | i | i | nt | i | i | i
O=C(NCC[C@H]1CC[C@H](NC(=O)C2CC2)[C@H](CO)O1)c1cnccn1 | i | i | i | i | i | nt
CCCN1C[C@@H](C)[C@H](OC)CN(C)C(=O)c2ccc(NC(=O)Nc3c(C)noc3C)cc2OC[C@@H]1C | i | i | i | i | 22.4 | nt
CO[C@H]1CN(C)C(=O)c2ccc(NC(=O)c3cnccn3)cc2OC[C@@H](C)NC[C@H]1C | i | nt | nt | nt | nt | nt
NNC(=O)c1ccc(COc2ccc([N+](=O)[O-])cc2)o1 | i | i | nt | i | i | i
C[C@@H]1CN([C@@H](C)CO)C(=O)c2cccc(NC(=O)C3CCOCC3)c2O[C@@H]1CN(C)CC1CCCCC1 | i | i | i | i | i | nt
Cc1cccc(C)c1NC(=O)CN1CCN(C(=O)CN2C(=O)NC3(CCCCC3C)C2=O)CC1 (configuration not stated) | i | i | i | i | 25 | i
COc1ccc(S(=O)(=O)N2C[C@H](O)COC[C@H]3O[C@H](CC(=O)NCCCN(C)C)CC[C@@H]32)cc1 | i | i | i | i | 21 | nt
Cc1ccc(C2=NC3(CCCCC3)NC2=S)cc1 | i | i | nt | i | 22.3 | i
CC1=NN(c2ccccc2)C(=O)/C1=C\C=C1/N(C)c2ccccc2C1(C)C | i | i | nt | 35.9 | i | i
CC[C@H](C)/C=C/C1=CC2=C(Cl)C(=O)[C@@]3(C)OC(=O)C(C(=O)[C@H](C)[C@@H](C)O)=C3C2=CO1 | nt | nt | i | nt | nt | 104.5
C[C@@H]1CN([C@@H](C)CO)C(=O)c2cccc(NS(=O)(=O)c3ccc(Cl)cc3)c2O[C@H]1CN(C)Cc1ccc(Oc2ccccc2)cc1 | i | i | i | i | i | nt
COC(=O)N1CCCCC1c1cc(C(=O)Nc2ccccc2Cl)no1 (configuration not stated) | i | i | i | i | 27.8 | nt
CN=c1scc(-c2ccccc2F)n1/N=C/c1ccc[nH]1 | -22 | i | nt | 45 | i | i
C[C@@H]1CN([C@H](C)CO)C(=O)c2cccc(NC(=O)c3cnccn3)c2O[C@H]1CN(C)S(C)(=O)=O | i | i | i | i | i | nt
SMILES | rRNA inh HTS | S100A4 MyoIIA | Cneo AK release | MLL AF4-AF9 inh | DENV2 CPE | PfHsp90 set2
C[C@@H]1CN([C@H](C)CO)C(=O)c2cc(-c3ccccc3)cnc2O[C@@H]1CN(C)Cc1ccccn1 | i | i | i | i | i | nt
COc1ccc(C2N(c3ccc(Cl)cc3)N=C(C(C)=O)N(C)N2C(C)=O)cc1 (configuration not stated) | i | i | nt | 27.7 | i | i
CCOc1ccc(NCc2cccn2-c2nnc(N3CCC(C(=O)NCCCN4CCCCC4)CC3)s2)cc1 | i | i | i | 33 | i | i
C[C@H]1CCCCO[C@@H](CN(C)C(=O)Cc2ccccc2)[C@@H](C)CN([C@@H](C)CO)C(=O)c2cc(NC(=O)CCC(F)(F)F)ccc2O1 | i | nt | i | nt | i | nt
O=C(N/N=C/c1ccccn1)c1ccccc1 | -26 | i | i | i | i | i
COc1ccccc1-c1ccc2c(c1)[C@H]1[C@H](CCN1S(=O)(=O)c1ccccc1F)[C@H](CO)N2 | i | i | i | i | 23 | nt
CCCN(C)C[C@H]1OCCCC[C@@H](C)Oc2ccc(NS(=O)(=O)c3cn(C)cn3)cc2C(=O)N([C@H](C)CO)C[C@H]1C | i | nt | nt | nt | nt | nt
Cc1ccc(F)cc1C(=O)N1CCCCC1c1cc(C(=O)NC(C)C)no1 (configuration not stated) | i | i | i | i | 56.1 | nt
CNC[C@@H]1Oc2ccc(NC(=O)Nc3cccc4ccccc34)cc2C(=O)N([C@H](C)CO)C[C@@H]1C | i | 137 | i | i | i | nt
O=C(c1cccc(F)c1)N1CC[C@@H]2[C@@H](CO)Nc3ccc(C#Cc4ccccc4)cc3[C@@H]21 | i | i | nt | i | i | nt
CC(C)Oc1ccc(C(=O)NC(=S)Nc2ccc(Cl)c(C(=O)O)c2)cc1 | -20.6 | i | nt | i | i | i
C[C@H](CO)N1C[C@H](C)[C@H](CN(C)C(=O)C2CC2)OCc2cnnn2CCCC1=O | i | i | i | i | 113! | nt
O=C(CC1CC1)Nc1ccc2c(c1)[C@H]1C[C@H](CC(=O)N3CCOCC3)O[C@@H](CO)[C@H]1O2 | i | nt | i | nt | i | nt
CC(=O)Nc1ccc(NC(=O)c2ccc(Cn3cc(Cl)cn3)cc2)cc1 | i | i | nt | i | i | i
COc1ccc2nc3cc(Cl)ccc3c(C#N)c2c1 | i | i | i | i | i | i
CC(C)NC(=O)Nc1ccc2c(c1)CC(=O)N([C@@H](C)CO)C[C@H](C)[C@H](CN(C)Cc1ccc3c(c1)OCO3)O2 | i | i | 107 | i | i | nt
CC(C)(C)C(=O)C(Cl)C(=O)Nc1ccccc1 (configuration not stated) | i | i | nt | i | i | 107.1
COc1cccc(C#Cc2cnc3c(c2)C(=O)N([C@H](C)CO)C[C@H](C)[C@@H](CN(C)C(=O)C2CCC2)O3)c1 | i | i | i | i | i | nt
C[C@H]1CN([C@@H](C)CO)C(=O)c2cc(NS(=O)(=O)c3ccc(F)cc3)ccc2O[C@H]1CN(C)CC1CCCCC1 | i | i | i | i | i | nt
COc1ccc2cc(C(=O)C3CCCN(Cc4ccccn4)C3)ccc2c1 (configuration not stated) | i | i | i | i | nt | nt
